Results reported in ChEMBL document CHEMBL5724801, “EUbOPEN Chemogenomics Library - Multiplex” (2024).
Where “and” joins values, the source holds several entries; their conditions need not be identical. Equal entries are not always repeated.

System: HEK-293T
Assay: Multiplex assay against HEK293T
Assay type: toxicity, cell-based
Settings: human
How it was run: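 On a CQ1 microscope at 37°C and 5% CO2, live cells were imaged after compound addition. They had been stained at seeding with Hoechst33342, BioTracker Green Microtubule Cytoskeleton Dye, MitoTracker Red and Annexin V Alexa Fluor 680. CellPathfinder machine-learning gating assigned cells to Hoechst high-intensity objects or normal cells, normal cells to healthy, pyknosed or fragmented nuclei, and pyknosed cells to mitotic or apoptotic. Tubulin, mitochondrial-mass and membrane-permeability phenotypes are per cents of healthy-nucleus cells.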

[1] = 12 h, 1 µM, compound concentration 1 uM
[2] = 12 h, 10 µM, compound concentration 10 uM
[3] = 24 h, 1 µM, compound concentration 1 uM
[4] = 24 h, 10 µM, compound concentration 10 uM
[5] = 48 h, 1 µM, compound concentration 1 uM
[6] = 48 h, 10 µM, compound concentration 10 uM

Question: With COc1c(C)cc(NC(=O)c2nn(Cc3ccc(F)cc3)c3c2CN(C(=O)c2ccc[nH]2)C[C@]3(C)C(N)=O)cc1C as the compound, how does the “Population Apoptotic (%)” value [1] read?
Answer: 42% and 38%

Question: What about the “Population Fragmented Nuclei (%)” value [1] of the same compound?
Answer: 6% and 7%

Question: And the “Population Healthy Nuclei (%)” value [1]?
Answer: 79% and 75%

Question: What about the “Population Hoechst High Intensity Objects (%)” value [1] of the same compound?
Answer: 7% and 5%

Question: What about the “Population Membrane Permeable-Phenotype (%)” value [1] of the same compound?
Answer: 0%

Question: What about the “Population Mitochondria Different-Phenotype (%)” value [1] of the same compound?
Answer: 51% and 58%

Question: What about the “Population Mitotic Cells (%)” value [1] of the same compound?
Answer: 57% and 61%

Question: And the “Population Normal (%)” value [1]?
Answer: 92% and 94%

Question: What about the “Population Pyknosed Nuclei (%)” value [1] of the same compound?
Answer: 13% and 17%

Question: What about the “Population Tubulin-Different-Phenotype (%)” value [1] of the same compound?
Answer: 36% and 29%

Question: And the “Total Cell Count” value [1]?
Answer: 426 and 304

Question: And the “Population Apoptotic (%)” value [2]?
Answer: 67% and 59%

Question: What about the “Population Fragmented Nuclei (%)” value [2] of the same compound?
Answer: 4% and 6%

Question: What about the “Population Healthy Nuclei (%)” value [2] of the same compound?
Answer: 77% and 71%

Question: And the “Population Hoechst High Intensity Objects (%)” value [2]?
Answer: 13%

Question: And the “Population Membrane Permeable-Phenotype (%)” value [2]?
Answer: 0%

Question: And the “Population Mitochondria Different-Phenotype (%)” value [2]?
Answer: 90% and 95%

Question: What about the “Population Mitotic Cells (%)” value [2] of the same compound?
Answer: 32% and 40%

Question: What about the “Population Normal (%)” value [2] of the same compound?
Answer: 86%

Question: And the “Population Pyknosed Nuclei (%)” value [2]?
Answer: 17% and 21%

Question: What about the “Population Tubulin-Different-Phenotype (%)” value [2] of the same compound?
Answer: 62% and 63%

Question: What about the “Total Cell Count” value [2] of the same compound?
Answer: 383 and 285

Question: What about the “Population Apoptotic (%)” value [3] of the same compound?
Answer: 21% and 51%

Question: What about the “Population Fragmented Nuclei (%)” value [3] of the same compound?
Answer: 7% and 5%

Question: And the “Population Healthy Nuclei (%)” value [3]?
Answer: 80% and 86%

Question: What about the “Population Hoechst High Intensity Objects (%)” value [3] of the same compound?
Answer: 4%

Question: And the “Population Membrane Permeable-Phenotype (%)” value [3]?
Answer: 0%

Question: And the “Population Mitochondria Different-Phenotype (%)” value [3]?
Answer: 30% and 43%

Question: And the “Population Mitotic Cells (%)” value [3]?
Answer: 78% and 48%

Question: And the “Population Normal (%)” value [3]?
Answer: 95%

Question: And the “Population Pyknosed Nuclei (%)” value [3]?
Answer: 12% and 7%

Question: And the “Population Tubulin-Different-Phenotype (%)” value [3]?
Answer: 24% and 16%

Question: And the “Total Cell Count” value [3]?
Answer: 574 and 422

Question: And the “Population Apoptotic (%)” value [4]?
Answer: 53% and 67%

Question: What about the “Population Fragmented Nuclei (%)” value [4] of the same compound?
Answer: 6% and 5%

Question: And the “Population Healthy Nuclei (%)” value [4]?
Answer: 73% and 74%

Question: And the “Population Hoechst High Intensity Objects (%)” value [4]?
Answer: 11% and 15%

Question: What about the “Population Membrane Permeable-Phenotype (%)” value [4] of the same compound?
Answer: 0%

Question: What about the “Population Mitochondria Different-Phenotype (%)” value [4] of the same compound?
Answer: 91% and 92%

Question: What about the “Population Mitotic Cells (%)” value [4] of the same compound?
Answer: 46% and 32%

Question: What about the “Population Normal (%)” value [4] of the same compound?
Answer: 88% and 84%

Question: What about the “Population Pyknosed Nuclei (%)” value [4] of the same compound?
Answer: 19%

Question: And the “Population Tubulin-Different-Phenotype (%)” value [4]?
Answer: 61% and 56%

Question: What about the “Total Cell Count” value [4] of the same compound?
Answer: 403 and 313

Question: What about the “Population Apoptotic (%)” value [5] of the same compound?
Answer: 21% and 39%

Question: What about the “Population Fragmented Nuclei (%)” value [5] of the same compound?
Answer: 11% and 12%

Question: And the “Population Healthy Nuclei (%)” value [5]?
Answer: 81%

Question: And the “Population Hoechst High Intensity Objects (%)” value [5]?
Answer: 2% and 3%

Question: What about the “Population Membrane Permeable-Phenotype (%)” value [5] of the same compound?
Answer: 1%

Question: What about the “Population Mitochondria Different-Phenotype (%)” value [5] of the same compound?
Answer: 25% and 28%

Question: What about the “Population Mitotic Cells (%)” value [5] of the same compound?
Answer: 78% and 60%

Question: And the “Population Normal (%)” value [5]?
Answer: 97% and 96%

Question: What about the “Population Pyknosed Nuclei (%)” value [5] of the same compound?
Answer: 6%

Question: What about the “Population Tubulin-Different-Phenotype (%)” value [5] of the same compound?
Answer: 18% and 9%

Question: And the “Total Cell Count” value [5]?
Answer: 920 and 652

Question: What about the “Population Apoptotic (%)” value [6] of the same compound?
Answer: 60% and 80%

Question: And the “Population Fragmented Nuclei (%)” value [6]?
Answer: 8% and 9%

Question: What about the “Population Healthy Nuclei (%)” value [6] of the same compound?
Answer: 76% and 81%

Question: What about the “Population Hoechst High Intensity Objects (%)” value [6] of the same compound?
Answer: 14% and 10%

Question: What about the “Population Membrane Permeable-Phenotype (%)” value [6] of the same compound?
Answer: 0%

Question: And the “Population Mitochondria Different-Phenotype (%)” value [6]?
Answer: 93% and 90%

Question: What about the “Population Mitotic Cells (%)” value [6] of the same compound?
Answer: 39% and 19%

Question: And the “Population Normal (%)” value [6]?
Answer: 85% and 89%

Question: And the “Population Pyknosed Nuclei (%)” value [6]?
Answer: 15% and 9%

Question: What about the “Population Tubulin-Different-Phenotype (%)” value [6] of the same compound?
Answer: 66% and 59%

Question: And the “Total Cell Count” value [6]?
Answer: 467 and 376

Question: Which “Population Apoptotic (%)” value [1] does the source give for COc1cc(C(=O)N2CC[C@@H](O)[C@@H](N)C2)cc2nc(-c3cc4ccccc4n3CC3CC3)n(C)c12.Cl here?
Answer: 48% and 70%

Question: What about the “Population Fragmented Nuclei (%)” value [1] of the same compound?
Answer: 6% and 2%

Question: What about the “Population Healthy Nuclei (%)” value [1] of the same compound?
Answer: 79% and 77%

Question: And the “Population Hoechst High Intensity Objects (%)” value [1]?
Answer: 10% and 15%

Question: And the “Population Membrane Permeable-Phenotype (%)” value [1]?
Answer: 0%

Question: What about the “Population Mitochondria Different-Phenotype (%)” value [1] of the same compound?
Answer: 56% and 71%

Question: And the “Population Mitotic Cells (%)” value [1]?
Answer: 51% and 29%

Question: What about the “Population Normal (%)” value [1] of the same compound?
Answer: 89% and 84%

Question: What about the “Population Pyknosed Nuclei (%)” value [1] of the same compound?
Answer: 13% and 20%

Question: And the “Population Tubulin-Different-Phenotype (%)” value [1]?
Answer: 52% and 37%

Question: And the “Total Cell Count” value [1]?
Answer: 398 and 281

Question: And the “Population Apoptotic (%)” value [2]?
Answer: 71%

Question: And the “Population Fragmented Nuclei (%)” value [2]?
Answer: 5% and 4%

Question: And the “Population Healthy Nuclei (%)” value [2]?
Answer: 66% and 80%

Question: And the “Population Hoechst High Intensity Objects (%)” value [2]?
Answer: 21% and 18%

Question: What about the “Population Membrane Permeable-Phenotype (%)” value [2] of the same compound?
Answer: 0% and 2%

Question: And the “Population Mitochondria Different-Phenotype (%)” value [2]?
Answer: 90% and 88%

Question: And the “Population Mitotic Cells (%)” value [2]?
Answer: 28%

Question: What about the “Population Normal (%)” value [2] of the same compound?
Answer: 78% and 81%

Question: And the “Population Pyknosed Nuclei (%)” value [2]?
Answer: 28% and 15%

Question: What about the “Population Tubulin-Different-Phenotype (%)” value [2] of the same compound?
Answer: 79% and 72%

Question: And the “Total Cell Count” value [2]?
Answer: 260 and 350

Question: What about the “Population Apoptotic (%)” value [3] of the same compound?
Answer: 42% and 60%

Question: What about the “Population Fragmented Nuclei (%)” value [3] of the same compound?
Answer: 9% and 7%

Question: And the “Population Healthy Nuclei (%)” value [3]?
Answer: 77% and 79%

Question: And the “Population Hoechst High Intensity Objects (%)” value [3]?
Answer: 6% and 12%

Question: And the “Population Membrane Permeable-Phenotype (%)” value [3]?
Answer: 0%

Question: What about the “Population Mitochondria Different-Phenotype (%)” value [3] of the same compound?
Answer: 42% and 64%

Question: What about the “Population Mitotic Cells (%)” value [3] of the same compound?
Answer: 57% and 39%

Question: What about the “Population Normal (%)” value [3] of the same compound?
Answer: 93% and 87%

Question: And the “Population Pyknosed Nuclei (%)” value [3]?
Answer: 13% and 12%

Question: And the “Population Tubulin-Different-Phenotype (%)” value [3]?
Answer: 33% and 30%

Question: What about the “Total Cell Count” value [3] of the same compound?
Answer: 527 and 363

Question: And the “Population Apoptotic (%)” value [4]?
Answer: 58% and 65%

Question: What about the “Population Fragmented Nuclei (%)” value [4] of the same compound?
Answer: 8% and 6%

Question: And the “Population Healthy Nuclei (%)” value [4]?
Answer: 70% and 78%

Question: What about the “Population Hoechst High Intensity Objects (%)” value [4] of the same compound?
Answer: 18% and 21%

Question: And the “Population Membrane Permeable-Phenotype (%)” value [4]?
Answer: 0%

Question: And the “Population Mitochondria Different-Phenotype (%)” value [4]?
Answer: 94% and 92%

Question: What about the “Population Mitotic Cells (%)” value [4] of the same compound?
Answer: 41% and 34%

Question: What about the “Population Normal (%)” value [4] of the same compound?
Answer: 81% and 78%

Question: What about the “Population Pyknosed Nuclei (%)” value [4] of the same compound?
Answer: 20% and 15%

Question: And the “Population Tubulin-Different-Phenotype (%)” value [4]?
Answer: 78% and 74%

Question: What about the “Total Cell Count” value [4] of the same compound?
Answer: 312 and 411

Question: And the “Population Apoptotic (%)” value [5]?
Answer: 24% and 64%

Question: And the “Population Fragmented Nuclei (%)” value [5]?
Answer: 9%

Question: And the “Population Healthy Nuclei (%)” value [5]?
Answer: 79% and 80%

Question: And the “Population Hoechst High Intensity Objects (%)” value [5]?
Answer: 5% and 7%

Question: And the “Population Membrane Permeable-Phenotype (%)” value [5]?
Answer: 0%

Question: What about the “Population Mitochondria Different-Phenotype (%)” value [5] of the same compound?
Answer: 37% and 48%

Question: What about the “Population Mitotic Cells (%)” value [5] of the same compound?
Answer: 75% and 36%

Question: What about the “Population Normal (%)” value [5] of the same compound?
Answer: 94% and 92%

Question: And the “Population Pyknosed Nuclei (%)” value [5]?
Answer: 10%

Question: And the “Population Tubulin-Different-Phenotype (%)” value [5]?
Answer: 28% and 22%

Question: And the “Total Cell Count” value [5]?
Answer: 816 and 520

Question: And the “Population Apoptotic (%)” value [6]?
Answer: 76%

Question: And the “Population Fragmented Nuclei (%)” value [6]?
Answer: 13%

Question: And the “Population Healthy Nuclei (%)” value [6]?
Answer: 68% and 75%

Question: What about the “Population Hoechst High Intensity Objects (%)” value [6] of the same compound?
Answer: 18% and 23%

Question: And the “Population Membrane Permeable-Phenotype (%)” value [6]?
Answer: 0%

Question: What about the “Population Mitochondria Different-Phenotype (%)” value [6] of the same compound?
Answer: 89% and 87%

Question: What about the “Population Mitotic Cells (%)” value [6] of the same compound?
Answer: 23%

Question: And the “Population Normal (%)” value [6]?
Answer: 81% and 76%

Question: And the “Population Pyknosed Nuclei (%)” value [6]?
Answer: 17% and 10%

Question: And the “Population Tubulin-Different-Phenotype (%)” value [6]?
Answer: 81% and 74%

Question: And the “Total Cell Count” value [6]?
Answer: 386 and 467
